Source: ChEMBL document CHEMBL4387702, “Design and synthesis novel di-carbonyl analogs of curcumin (DACs) act as potent anti-inflammatory agents against LPS-induced acute lung injury (ALI)” (Eur J Med Chem, 2019)
Activity calls are given as the source filed them. No cut-off for these calls is given here.

What was measured:
RAW264.7 [1] = test: Inhibition of MAPK/NFkappaB in ICR mouse RAW264.7 cells assessed as reduction in LPS-induced IL6 production at 10 uM pretreated for 0.5 hrs followed by LPS challenge and measured after 24 hrs by ELISA relative to control; format: cell-based
RAW264.7 [2] = test: Cytotoxicity against ICR mouse RAW264.7 cells assessed as effect on cell proliferation at 10 uM after 24 hrs by MTT assay; format: cell-based; settings: raw264.7, 24 h
[3] = Inhibition of MAPK/NFkappaB in ICR mouse RAW264.7 cells assessed as reduction in LPS-induced TNFalpha production pretreated for 0.5 hrs followed by LPS challenge and measured after 24 hrs by ELISA; format: cell-based
[4] = Stability in pH 7.4 phosphate buffer assessed as compound decomposition measured up to 25 mins by UV-Vis spectroscopy; format: physicochemical; settings: pH 7.4, 25 min
Procedure, shortened: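 Compound stability was followed by recording UV-visible absorption spectra in phosphate buffer at pH 7.4.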

[5] = molecular target: MAP kinase p38 (Mus musculus) (UniProt P47811+O08911+Q9WUI1+Q9Z1B7); test: Inhibition of LPS-induced p38 MAPK phosphorylation in ICR mouse RAW264.7 cells at 10 uM preincubated for 0.5 hrs followed by LPS challenge and measured after 30 mins by immunoblotting analysis; format: cell-based
Procedure, shortened: (§1)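 RAW 264.7 cells were pretreated with compound for 0.5 h and then stimulated with LPS for 30 min. Lysates were resolved on 10% or 12% SDS-PAGE and transferred to nitrocellulose. Membranes were blocked in TBS (pH 7.6) with 0.05% Tween 20 and 5% milk. Blots were probed for p-p38, p38, p-ERK, ERK, IκBα and GAPDH, detected with HRP secondaries and ECL.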

RAW264.7 [6] = test: Inhibition of NFkappaB/MAPK signaling in LPS-induced mouse RAW264.7 cells assessed as down regulation of IkappaB expression at 10 uM preincubated for 0.5 hrs followed by LPS-challenge and measured after 30 mins by immunoblotting analysis; format: cell-based; procedure, shortened: as §1
[7] = Inhibition of MAPK/NFkappaB in ICR mouse RAW264.7 cells assessed as reduction in LPS-induced IL6 production pretreated for 0.5 hrs followed by LPS challenge and measured after 24 hrs by ELISA; format: cell-based
RAW264.7 [8] = test: Inhibition of MAPK/NFkappaB signaling in ICR mouse RAW264.7 cells assessed as reduction in LPS-induced TNF-alpha mRNA expression pretreated for 0.5 hrs followed by LPS challenge and measured after 40 mins by TRIZOL reagent-based RT-qPCR analysis; format: cell-based
Procedure, shortened: (§2)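 RAW 264.7 cells were pretreated with compound for 0.5 h and then activated with LPS. Values were normalized to actin and expressed relative to the LPS group.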

RAW264.7 [9] = test: Inhibition of MAPK/NFkappaB signaling in ICR mouse RAW264.7 cells assessed as reduction in LPS-induced IL-6 mRNA expression pretreated for 0.5 hrs followed by LPS challenge and measured after 40 mins by TRIZOL reagent-based RT-qPCR analysis; format: cell-based; procedure, shortened: as §2
RAW264.7 [10] = test: Inhibition of MAPK/NFkappaB signaling in ICR mouse RAW264.7 cells assessed as reduction in LPS-induced ICAM1 mRNA expression pretreated for 0.5 hrs followed by LPS challenge and measured after 40 mins by TRIZOL reagent-based RT-qPCR analysis; format: cell-based; procedure, shortened: as §2
RAW264.7 [11] = test: Inhibition of MAPK/NFkappaB signaling in ICR mouse RAW264.7 cells assessed as reduction in LPS-induced VCAM1 mRNA expression pretreated for 0.5 hrs followed by LPS challenge and measured after 40 mins by TRIZOL reagent-based RT-qPCR analysis; format: cell-based; procedure, shortened: as §2
Mus musculus [12] = test: Antiinflammatory activity in C57BL/6 mouse model of LPS-induced acute lung injury assessed as reduction in total cell count in BALF at 10 mg/kg, ip administered daily for one week prior to LPS challenge and measured after 6 hrs; format: functional, organism-based
Procedure, shortened: (§3)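 C57BL/6 mice (eight per group) received 10 mg/kg i.p. daily for one week; vehicle was 0.9% saline. They were then challenged with intratracheal LPS at 5 mg/kg and sacrificed 6 h later. Endpoints were lung wet/dry weight ratio and total and neutrophil cell counts in BALF, reported as mean ± SEM, n = 6.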

Mus musculus [13] = test: Antiinflammatory activity in C57BL/6 mouse model of LPS-induced acute lung injury assessed as reduction in neutrophil count in BALF at 10 mg/kg, ip administered daily for one week prior to LPS challenge and measured after 6 hrs; format: functional, organism-based; procedure, shortened: as §3
Mus musculus [14] = test: Antiinflammatory activity in C57BL/6 mouse model of LPS-induced acute lung injury assessed as reduction in TNF-alpha production in serum at 10 mg/kg, ip administered daily for one week prior to LPS challenge and measured after 6 hrs by ELISA; format: functional, organism-based
Procedure, shortened: (§4)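 In C57BL/6 mice (eight per group), compound was dosed at 10 mg/kg i.p. once daily for a week, with a 0.9% saline vehicle control. LPS 5 mg/kg was given intratracheally and animals were euthanized with chloral hydrate after 6 h. TNF-α and IL-6 in serum and BALF were measured by ELISA. Data are mean ± SEM, n = 6.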

Mus musculus [15] = test: Antiinflammatory activity in C57BL/6 mouse model of LPS-induced acute lung injury assessed as reduction in IL-6 production in serum at 10 mg/kg, ip administered daily for one week prior to LPS challenge and measured after 6 hrs by ELISA; format: functional, organism-based; procedure, shortened: as §4
Mus musculus [16] = test: Antiinflammatory activity in C57BL/6 mouse model of LPS-induced acute lung injury assessed as reduction in TNF-alpha production in BALF at 10 mg/kg, ip administered daily for one week prior to LPS challenge and measured after 6 hrs by ELISA; format: functional, organism-based; procedure, shortened: as §4
Mus musculus [17] = test: Antiinflammatory activity in C57BL/6 mouse model of LPS-induced acute lung injury assessed as reduction in IL-6 production in BALF at 10 mg/kg, ip administered daily for one week prior to LPS challenge and measured after 6 hrs by ELISA; format: functional, organism-based; procedure, shortened: as §4
Mus musculus [18] = test: Antiinflammatory activity in C57BL/6 mouse model of LPS-induced acute lung injury assessed as reduction in IL1beta mRNA expression in lung tissue at 10 mg/kg, ip administered daily for one week prior to LPS challenge and measured after 6 hrs by TRIZOL reagent-based RT-qPCR analysis; format: functional, organism-based
Procedure, shortened: (§5)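 Mouse ALI model with eight C57BL/6 mice per group. Compound was given at 10 mg/kg i.p. daily for one week; controls received 0.9% saline. LPS was instilled intratracheally at 5 mg/kg. Mice were euthanized with chloral hydrate 6 h later and lungs collected. Lung mRNA for each target was quantified by real-time qPCR.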

Mus musculus [19] = test: Antiinflammatory activity in C57BL/6 mouse model of LPS-induced acute lung injury assessed as reduction in ICAM1 mRNA expression in lung tissue at 10 mg/kg, ip administered daily for one week prior to LPS challenge and measured after 6 hrs by TRIZOL reagent-based RT-qPCR analysis; format: functional, organism-based; procedure, shortened: as §5
Mus musculus [20] = test: Antiinflammatory activity in C57BL/6 mouse model of LPS-induced acute lung injury assessed as reduction in VCAM1 mRNA expression in lung tissue at 10 mg/kg, ip administered daily for one week prior to LPS challenge and measured after 6 hrs by TRIZOL reagent-based RT-qPCR analysis; format: functional, organism-based; procedure, shortened: as §5

Row | IC50 [3] | Stability [4] | inhibition [5] | IC50 [7] | Structure (SMILES) | inhibition (RAW264.7 [1]) | Activity (RAW264.7 [2]) | inhibition (RAW264.7 [6]) | inhibition (RAW264.7 [8]) | inhibition (RAW264.7 [9]) | inhibition (RAW264.7 [10]) | inhibition (RAW264.7 [11]) | Activity (Mus musculus [12]) | Activity (Mus musculus [13]) | Activity (Mus musculus [14]) | Activity (Mus musculus [15]) | Activity (Mus musculus [16]) | Activity (Mus musculus [17]) | Activity (Mus musculus [18]) | Activity (Mus musculus [19]) | Activity (Mus musculus [20])
1 | 2.33 µM | Stable | Active | 2.4 µM | COc1cc(/C=C/C(=O)N2CCC/C(=C\c3cc(OC)c(OC)c(OC)c3)C2=O)ccc1OC(C)=O | 99.3 to 99.7% | Non-Toxic | Active | Active | Active | Active | Active | Active | Active | Active | Active | Active | Active | Active | Active | Active
2 | 3.69 µM | Stable | Active | 3.68 µM | COc1cc(/C=C/C(=O)N2CCC/C(=C\c3cc(OC)c(OC)c(OC)c3)C2=O)ccc1O | 99.3 to 99.7% | Non-Toxic | Active | Active | Active | Active | Active | Active | Active | Active | Active | Active | Active | Active | Active | Active
